The text below walks through data of ChEMBL document CHEMBL1147444, “Antagonists of human CCR5 receptor containing 4-(pyrazolyl)piperidine side chains. Part 1: Discovery and SAR study of 4-pyrazolylpiperidine side chains” (Bioorg Med Chem Lett, 2004).

Series [1] has as its system Human immunodeficiency virus 1. Kind of series: (§1) In vitro antiviral activity against HIV-1 infected HeLa cells. The following applies: Human immunodeficiency virus 1, HeLa. Type of series: functional. The method in brief:
(§2)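 Cell-culture HIV-1 infectivity assay in HeLa cells. Read-out is the IC90, with the IC50 given for some entries.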

The target of series [2] is T1, C-C chemokine receptor type 5 (Homo sapiens, UniProt P51681). Kind of series: Inhibitory activity against human CC chemokine receptor 5. The method in brief:
(§3)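 Displacement of [125I]-labeled MIP-1α from human CCR5 on CHO cell membranes, described as a GP120-membrane-based assay. IC50 values are averages of triplicate measurements, with a standard compound run to check variability between assays. Single-point lines are percent inhibition at 2 μM.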
Target sequence in this assay (P51681 whole entry): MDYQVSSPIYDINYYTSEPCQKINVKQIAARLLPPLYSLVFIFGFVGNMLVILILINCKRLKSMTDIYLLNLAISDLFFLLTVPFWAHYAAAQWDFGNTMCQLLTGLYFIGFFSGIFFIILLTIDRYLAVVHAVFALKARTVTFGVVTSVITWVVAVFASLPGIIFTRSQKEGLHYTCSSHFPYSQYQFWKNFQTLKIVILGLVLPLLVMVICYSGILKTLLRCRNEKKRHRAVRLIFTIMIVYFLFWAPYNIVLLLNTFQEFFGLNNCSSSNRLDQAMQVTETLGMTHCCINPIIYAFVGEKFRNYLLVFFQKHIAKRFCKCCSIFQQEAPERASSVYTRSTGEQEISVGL

Series [3] deals with T1, C-C chemokine receptor type 5. Kind of series: Inhibitory activity against human Chemokine receptor 5 at 2 uM concentration. The method in brief:
as §3
Target sequence in this assay (P51681 whole entry, looked up): as the sequence (P51681 whole entry) above

For series [4] the target is unchanged. The series is described as follows: Inhibition of human C-C chemokine receptor 5 by displacement of [125I]-labeled MIP-1alpha from CHO cell membranes.
Target sequence in this assay (P51681 whole entry): as above
Another series deals with HeLa. Described as §1. Type of series: functional, cell-based. The following applies: Homo sapiens. The method in brief:
as §2

Series [5] can be described thus: Plasma clearance in rat. In kind it is ADME, organism-based. The following applies: read-out: Clp.
The subject of a further series is Rattus norvegicus. The series is described as follows: Area under curve in rat after p.o. administration. Type of series: ADME, organism-based. The following applies: in vivo, po.
Series [6] can be described thus: Oral bioavailability in rat. The conditions noted are these: in vivo. Type of series: ADME, organism-based.

By IC90 is commonly meant the point of the concentration-response curve where the effect stands at 90%. A lower IC90 goes with greater potency. One may read the IC50 as the concentration that gives 50% inhibition. As a reminder, the inhibition is the drop in the measured response relative to a control, in per cent. One may read the bioavailability as dose-corrected exposure relative to a reference, in per cent. Low readings indicate poor availability, high ones good availability.

Regarding `CCn1nc(C2CCN(C[C@H]3CN([C@@H](C(=O)O)C4CCCCC4)C[C@@H]3c3ccccc3)CC2)cc1Cc1ccccc1`, the IC90 in series [1] is greater than 300 nM. For the same compound, in series [2], the IC50 worked out at 76 nM.

`Cc1cc(-c2ccccc2)n(C2CCN(C[C@H]3CN([C@@H](C(=O)O)C4CCCCC4)C[C@@H]3c3ccccc3)CC2)n1` displayed an inhibition in series [3] of 65%.

In series [1], `CCn1cc(CCc2ccccc2)c(C2CCN(C[C@H]3CN([C@@H](C(=O)O)C4CCCCC4)C[C@@H]3c3ccccc3)CC2)n1` had an IC90 of 300 nM. In series [2], the IC50 was found to be 2.3 nM.

In series [4], `CCCn1ncc(CCc2ccccc2)c1C1CCN(C[C@H]2CN([C@@H](C(=O)O)C3CCCCC3)C[C@@H]2c2ccccc2)CC1` yielded an IC50 of 0.6 nM. In series [1], this compound yielded a 90% effect concentration (IC90) of 11 nM.

Compound `O=C(O)[C@@H](C1CCCCC1)N1C[C@H](CN2CCC(c3[nH]ncc3Cc3ccccc3)CC2)[C@@H](c2ccccc2)C1` returned an IC90 in series [1] of 100 nM. The same compound came in with an IC50 in series [2] of 4.8 nM.

In turn, `COc1ccc(-c2cc(C3CCN(C[C@H]4CN([C@@H](C(=O)O)C5CCCCC5)C[C@@H]4c4cccc(F)c4)CC3)[nH]n2)cc1` registered an IC50 in series [4] of 12 nM. This compound also displayed an IC90 in series [1] greater than 300 nM.

`CCn1nc(-c2ccc(CN)cc2)cc1C1CCN(C[C@H]2CN([C@@H](C(=O)O)C3CCCCC3)C[C@@H]2c2ccccc2)CC1`: in series [2], half-maximal inhibition (IC50) was put at 112 nM.

`O=C(O)[C@@H](C1CCCCC1)N1C[C@H](CN2CCC(c3cc(Cc4ccccc4)n[nH]3)CC2)[C@@H](c2ccccc2)C1` returned an IC90 in series [1] of 0.4 nM. In series [2], this compound registered an IC50 of 2.2 nM.

In series [3], `Cc1cc(-c2ccccc2)nn1C1CCN(C[C@H]2CN([C@@H](C(=O)O)C3CCCCC3)C[C@@H]2c2ccccc2)CC1` gave an inhibition of 79%.

`O=C(c1ccccc1)c1c[nH]nc1C1CCN(C[C@H]2CN([C@@H](C(=O)O)C3CCCCC3)C[C@@H]2c2ccccc2)CC1`: in series [2], the half-inhibitory concentration (IC50) came to 41 nM.

Take `CCn1ncc(C(=O)c2ccccc2)c1C1CCN(C[C@H]2CN([C@@H](C(=O)O)C3CCCCC3)C[C@@H]2c2ccccc2)CC1`: in series [2], the IC50 worked out at 23 nM.

Compound `CCc1cc(CCc2ccccc2)n(C2CCN(C[C@H]3CN([C@@H](C(=O)O)C4CCCCC4)C[C@@H]3c3ccccc3)CC2)n1` yielded an inhibition in series [3] of 82%.

Take `CCn1nc(-c2ccc(C#N)cc2)cc1C1CCN(C[C@H]2CN([C@@H](C(=O)O)C3CCCCC3)C[C@@H]2c2ccccc2)CC1`: the IC50 with HeLa stood at 33 nM; in series [2] it was 16 nM. This compound returned an IC90 in series [1] greater than 300 nM.

Regarding `CCn1cc(Cc2ccccc2)c(C2CCN(C[C@H]3CN([C@@H](C(=O)O)C4CCCCC4)C[C@@H]3c3ccccc3)CC2)n1`, the concentration for an effect of 90% (IC90) in series [1] is greater than 300 nM. Also, the IC50 in series [2] was found to be 20 nM.

Consider `CCCn1cc(CCc2ccccc2)c(C2CCN(C[C@H]3CN([C@@H](C(=O)O)C4CCCCC4)C[C@@H]3c3ccccc3)CC2)n1`, for which the IC50 in series [4] was 9 nM.

`Cn1nc(Cc2ccccc2)cc1C1CCN(C[C@H]2CN([C@@H](C(=O)O)C3CCCCC3)C[C@@H]2c2ccccc2)CC1` had an IC90 in series [1] of 3.7 nM. Further, the half-maximal inhibitory concentration (IC50) in series [2] stood at 4.2 nM.

The compound `O=C(O)[C@@H](C1CCCCC1)N1C[C@H](CN2CCC(c3cc(-c4cccc5ccccc45)[nH]n3)CC2)[C@@H](c2ccccc2)C1` had an IC50 in series [4] of 7.5 nM. For the same compound, in series [1], the IC90 was greater than 300 nM.

Compound `O=C(O)[C@@H](C1CCCCC1)N1C[C@H](CN2CCC(c3cc(-c4ccc(Cl)cc4Cl)[nH]n3)CC2)[C@@H](c2cccc(F)c2)C1` had an IC50 in series [4] of 9 nM. In series [1], this compound gave an IC90 greater than 300 nM.

The compound `CCn1ncc(C(C)(C)c2ccccc2)c1C1CCN(C[C@H]2CN([C@@H](C(=O)O)C3CCCCC3)C[C@@H]2c2ccccc2)CC1` registered an IC90 in series [1] of 300 nM. In addition, it took 6.9 nM to reach half-maximal inhibition in series [2] (IC50).

In the case of `O=C(O)[C@@H](C1CCCCC1)N1C[C@H](CN2CCC(c3oncc3Cc3ccccc3)CC2)[C@@H](c2ccccc2)C1`, the clearance in series [5] is 67 mL/min/kg. The “AUC N” value in the series on Rattus norvegicus stood at 0.03 uM hr dose-1. In addition, in series [6], the bioavailability was found to be 5.9%. This compound had an IC90 in series [1] of 0.4 nM. This compound yielded an IC50 in series [2] of 0.8 nM.

In series [2], `O=C(O)Cn1nc(Cc2ccccc2)cc1C1CCN(C[C@H]2CN([C@@H](C(=O)O)C3CCCCC3)C[C@@H]2c2ccccc2)CC1` gave an IC50 of 33 nM.

`CCn1nc(-c2cccc3ccccc23)cc1C1CCN(C[C@H]2CN([C@@H](C(=O)O)C3CCCCC3)C[C@@H]2c2cccc(F)c2)CC1`: in series [4], the IC50 stood at 16 nM.

The compound `O=C(O)[C@@H](C1CCCCC1)N1C[C@H](CN2CCC(c3n[nH]cc3CCc3ccccc3)CC2)[C@@H](c2ccccc2)C1` registered an IC90 in series [1] of 33 nM. In series [2], this compound returned an IC50 of 1.2 nM.

`O=C(O)[C@@H](C1CCCCC1)N1C[C@H](CN2CCC(c3nocc3Cc3ccccc3)CC2)[C@@H](c2ccccc2)C1` yielded an IC90 in series [1] of 3.7 nM. In series [2], this compound came in with an IC50 of 1.2 nM.

`CCCn1nc(Cc2ccccc2)cc1C1CCN(C[C@H]2CN([C@@H](C(=O)O)C3CCCCC3)C[C@@H]2c2ccccc2)CC1` displayed an IC90 in series [1] of 1.2 nM. This compound returned an IC50 in series [2] of 4.6 nM.

Consider `O=C(O)[C@@H](C1CCCCC1)N1C[C@H](CN2CCC(c3cc(-c4ccc(Cl)cc4)n[nH]3)CC2)[C@@H](c2cccc(F)c2)C1`, for which, in series [4], the IC50 was 4 nM. The IC90 in series [1] was greater than 300 nM.

Turning to `Cn1ncc(CCc2ccccc2)c1C1CCN(C[C@H]2CN([C@@H](C(=O)O)C3CCCCC3)C[C@@H]2c2ccccc2)CC1`, in series [4], the IC50 turned out to be 1 nM. In addition, the IC90 in series [1] came to 3.7 nM.

In series [1], `O=C(O)[C@@H](C1CCCCC1)N1C[C@H](CN2CCC(c3n[nH]cc3C3(c4ccccc4)CC3)CC2)[C@@H](c2ccccc2)C1` came in with an IC90 greater than 300 nM. In series [2], this compound showed an IC50 of 4.4 nM.

In the case of `O=C(O)[C@@H](C1CCCCC1)N1C[C@H](CN2CCC(c3cc(Cc4ccccc4)nn3CC(F)(F)F)CC2)[C@@H](c2ccccc2)C1`, the IC90 in series [1] is 33 nM. In series [2], this compound gave an IC50 of 4.8 nM.

On to `CCn1ncc(C2(c3ccccc3)CC2)c1C1CCN(C[C@H]2CN([C@@H](C(=O)O)C3CCCCC3)C[C@@H]2c2ccccc2)CC1`, for which the IC50 in series [2] came to 11 nM.

On to `CC(C)(c1ccccc1)c1cn[nH]c1C1CCN(C[C@H]2CN([C@@H](C(=O)O)C3CCCCC3)C[C@@H]2c2ccccc2)CC1`, for which the IC50 in series [2] amounted to 11.5 nM.

Regarding `O=C(O)[C@@H](C1CCCCC1)N1C[C@H](CN2CCC(c3n[nH]cc3C(F)(F)c3ccccc3)CC2)[C@@H](c2ccccc2)C1`, in series [1], the IC90 is 300 nM. Also, in series [2], the IC50 is 2.1 nM.

Compound `Cn1cc(CCc2ccccc2)c(C2CCN(C[C@H]3CN([C@@H](C(=O)O)C4CCCCC4)C[C@@H]3c3ccccc3)CC2)n1` yielded an IC50 in series [4] of 23 nM.

In series [1], `CCOC(=O)Cn1nc(Cc2ccccc2)cc1C1CCN(C[C@H]2CN([C@@H](C(=O)O)C3CCCCC3)C[C@@H]2c2ccccc2)CC1` registered a 90% effect concentration (IC90) of 11 nM. Also, in series [2], the IC50 was 9 nM.

In series [1], `CCCCn1nc(Cc2ccccc2)cc1C1CCN(C[C@H]2CN([C@@H](C(=O)O)C3CCCCC3)C[C@@H]2c2ccccc2)CC1` yielded an IC90 of 11 nM. In series [2], this compound yielded an IC50 of 3 nM.

Take `N#Cc1ccc(-c2cc(C3CCN(C[C@H]4CN([C@@H](C(=O)O)C5CCCCC5)C[C@@H]4c4ccccc4)CC3)n[nH]2)cc1`: the IC50 in the series with HeLa was 100 nM; in series [4] it was 7.5 nM. Besides, the IC90 in series [1] was greater than 300 nM.

As for `CCn1ncc(CCc2ccccc2)c1C1CCN(C[C@H]2CN([C@@H](C(=O)O)C3CCCCC3)C[C@@H]2c2ccccc2)CC1`, the clearance in series [5] was determined as 79 mL/min/kg. Further, the “AUC N” value in the series with Rattus norvegicus was 0.01 uM hr dose-1. The compound also gave a bioavailability in series [6] of 2.6%. Also, in series [1], the concentration for an effect of 90% (IC90) stood at 0.4 nM. The compound also gave an IC50 in series [2] of 0.6 nM.
